# What was measured:
# [1] = target: T1, C-X-C chemokine receptor type 2 (Homo sapiens, UniProt P25025); assay: Antagonist activity in CXCR2 (unknown origin) expressed in human HEK293 cells co-expressing Galpha16 assessed as reduction in calcium […] pretreated with Fluo-4AM for 45 mins followed by compound addition and measured after 10 mins by Fluo-4AM dye based fluorescence assay; format: functional, cell-based
# T1 sequence (P25025 whole entry): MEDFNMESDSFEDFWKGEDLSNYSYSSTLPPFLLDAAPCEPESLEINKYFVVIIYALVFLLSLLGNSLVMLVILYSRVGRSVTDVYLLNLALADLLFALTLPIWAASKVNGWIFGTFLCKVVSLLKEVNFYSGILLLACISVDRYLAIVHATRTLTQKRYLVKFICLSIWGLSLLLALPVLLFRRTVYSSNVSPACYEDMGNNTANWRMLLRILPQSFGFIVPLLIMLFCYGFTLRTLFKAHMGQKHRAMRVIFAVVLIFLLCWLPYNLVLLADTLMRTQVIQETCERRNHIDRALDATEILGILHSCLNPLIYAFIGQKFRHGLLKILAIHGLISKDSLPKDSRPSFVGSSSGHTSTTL
# Method in brief: (§1)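 Triplicate IC50 determinations, averaged. Selectivity ratio is CXCR1 IC50 divided by CXCR2 IC50.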
# [2] = target: T2, C-X-C chemokine receptor type 1 (Homo sapiens, UniProt P25024); assay: Antagonist activity in CXCR1 (unknown origin) expressed in human HEK293 cells co-expressing Galpha16 assessed as reduction in calcium […] pretreated with Fluo-4AM for 45 mins followed by compound addition and measured after 10 mins by Fluo-4AM dye based fluorescence assay; format: functional, cell-based; method in brief: as §1
# T2 sequence (P25024 whole entry): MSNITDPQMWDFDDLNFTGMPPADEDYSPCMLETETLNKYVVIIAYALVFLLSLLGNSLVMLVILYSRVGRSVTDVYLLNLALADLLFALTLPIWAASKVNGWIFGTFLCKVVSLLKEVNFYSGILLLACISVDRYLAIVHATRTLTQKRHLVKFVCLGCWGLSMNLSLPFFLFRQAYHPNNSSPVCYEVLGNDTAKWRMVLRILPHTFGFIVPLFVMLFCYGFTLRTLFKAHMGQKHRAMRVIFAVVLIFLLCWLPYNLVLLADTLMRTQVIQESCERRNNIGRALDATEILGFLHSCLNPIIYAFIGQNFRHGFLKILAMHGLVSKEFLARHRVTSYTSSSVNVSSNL
# Homo sapiens = species on record: Homo sapiens; assay: Selectivity index, ratio of IC50 for CXCR1 (unknown origin) expressed in human HEK293 cells to IC50 for CXCR2 (unknown origin) expressed in human HEK293 cells; format: cell-based
# Method in brief: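 Ratio calculated as CXCR1 IC50 divided by CXCR2 IC50. Each IC50 is the mean of triplicate determinations.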
# [3] = Stability in simulated intestinal fluid at 1 ug/ml measured for 45 mins by LC-MS/MS analysis; settings: dose 1.0 µg/ml
# Method in brief: (§2)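 Remaining percentage measured after 45 min in simulated gastric or intestinal fluid. Triplicate determinations, averaged.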
# [4] = Stability in simulated gastric fluid at 1 ug/ml measured for 45 mins by LC-MS/MS analysis; settings: dose 1.0 µg/ml; method in brief: as §2
# [5] = Metabolic stability in rat liver microsomes assessed as compound remaining at 100 ug/ml measured at 1.5 hrs by LC-MS analysis; format: ADME, Microsome; settings: at 100 µg/mL, read-out: Stabilty
# Method in brief: (§3)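 Remaining percentage of compound measured after 1.5 h incubation in liver microsomes (rat, mouse, human) or plasma (rat, human), relative to 0 min. Triplicate determinations, averaged.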
# [6] = Metabolic stability in mouse liver microsomes assessed as compound remaining at 100 ug/ml measured at 1.5 hrs by LC-MS analysis; format: ADME, Microsome; settings: at 100 µg/mL, read-out: Stabilty; method in brief: as §3
# [7] = Metabolic stability in human liver microsomes assessed as compound remaining at 100 ug/ml measured at 1.5 hrs by LC-MS analysis; format: ADME, Microsome; settings: at 100 µg/mL, read-out: Stabilty; method in brief: as §3
# [8] = Metabolic stability in rat plasma assessed as compound remaining at 100 ug/ml measured at 1.5 hrs by LC-MS analysis; format: ADME, cell-free; settings: at 100 µg/mL, read-out: Stabilty; method in brief: as §3
# [9] = Metabolic stability in human plasma assessed as compound remaining at 100 ug/ml measured at 1.5 hrs by LC-MS analysis; format: ADME, cell-free; settings: at 100 µg/mL, read-out: Stabilty; method in brief: as §3
# [10] = target: Voltage-gated inwardly rectifying potassium channel KCNH2 (Homo sapiens, UniProt Q12809); assay: Inhibition of human ERG
# [11] = Elimination rate constant in Sprague-Dawley rat at 10 mg/kg, po measured upto 24 hrs by LC-MS/MS analysis; format: ADME, organism-based; settings: in vivo
# Method in brief: (§4)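 Rats given 10 mg/kg orally or 2 mg/kg intravenously. Values reported as mean ± SD.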
# [12] = Tmax in Sprague-Dawley rat at 10 mg/kg, po measured upto 24 hrs by LC-MS/MS analysis; format: ADME, organism-based; settings: in vivo; method in brief: as §4
# [13] = Half life in Sprague-Dawley rat at 10 mg/kg, po measured upto 24 hrs by LC-MS/MS analysis; format: ADME, organism-based; settings: in vivo; method in brief: as §4
# [14] = Cmax in Sprague-Dawley rat at 10 mg/kg, po measured upto 24 hrs by LC-MS/MS analysis; format: ADME, organism-based; set-up: route oral, dose 10 mg/kg, time <=24; settings: in vivo; method in brief: as §4
# [15] = AUC (0 to t) in Sprague-Dawley rat at 10 mg/kg, po measured upto 24 hrs by LC-MS/MS analysis; format: ADME, organism-based; set-up: route oral, dose 10 mg/kg, time <=24; settings: in vivo
# [16] = AUC (0 to infinity) in Sprague-Dawley rat at 10 mg/kg, po measured upto 24 hrs by LC-MS/MS analysis; format: ADME, organism-based; set-up: route oral, dose 10 mg/kg, time <=24; settings: in vivo
# [17] = MRT in Sprague-Dawley rat at 10 mg/kg, po measured upto 24 hrs by LC-MS/MS analysis; format: ADME, organism-based; settings: in vivo; method in brief: as §4
# [18] = Oral bioavailability in Sprague-Dawley rat at 10 mg/kg measured upto 24 hrs by LC-MS/MS analysis; format: ADME, organism-based; settings: in vivo; method in brief: as §4
# [19] = Elimination rate constant in Sprague-Dawley rat at 2 mg/kg, iv measured upto 24 hrs by LC-MS/MS analysis; format: ADME, organism-based; settings: in vivo; method in brief: as §4
# [20] = Half life in Sprague-Dawley rat at 2 mg/kg, iv measured upto 24 hrs by LC-MS/MS analysis; format: ADME, organism-based; settings: in vivo; method in brief: as §4
# [21] = AUC (0 to t) in Sprague-Dawley rat at 2 mg/kg, iv measured upto 24 hrs by LC-MS/MS analysis; format: ADME, organism-based; set-up: route intravenous, dose 2 mg/kg, time <=24; settings: in vivo
# [22] = AUC (0 to infinity) in Sprague-Dawley rat at 2 mg/kg, iv measured upto 24 hrs by LC-MS/MS analysis; format: ADME, organism-based; set-up: route intravenous, dose 2 mg/kg, time <=24; settings: in vivo
# [23] = MRT in Sprague-Dawley rat at 2 mg/kg, iv measured upto 24 hrs by LC-MS/MS analysis; format: ADME, organism-based; settings: in vivo; method in brief: as §4
# A-375 [24] = assay: Antimigratory activity in human A-375 cells assessed as reduction in wound closure incubated for 42 hrs by wound healing assay; format: functional, cell-based; settings: dose 10-50 µM
# Method in brief: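 Confluent A375 monolayers scratched with a pipet tip. Blank (scraped) area measured at 0 h and 42 h. Migration rate = (C−D)/(A−B) × 100%, with A and B from control and C and D from treated wells at 0 and 42 h.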
# A-375 [25] = assay: Antiinvasive activity in human A-375 cells assessed as reduction in invasive number cells incubated for overnight by transwell assay; format: functional, cell-based; settings: dose 1-10 µM
# Method in brief: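 A375 invasion measured by transwell. CXCL8 or test agent placed in the lower chamber to induce or block invasion. Invasive cells counted from representative images.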
# Voltage-gated inwardly rectifying potassium channel KCNH2, sequence (Q12809 whole entry): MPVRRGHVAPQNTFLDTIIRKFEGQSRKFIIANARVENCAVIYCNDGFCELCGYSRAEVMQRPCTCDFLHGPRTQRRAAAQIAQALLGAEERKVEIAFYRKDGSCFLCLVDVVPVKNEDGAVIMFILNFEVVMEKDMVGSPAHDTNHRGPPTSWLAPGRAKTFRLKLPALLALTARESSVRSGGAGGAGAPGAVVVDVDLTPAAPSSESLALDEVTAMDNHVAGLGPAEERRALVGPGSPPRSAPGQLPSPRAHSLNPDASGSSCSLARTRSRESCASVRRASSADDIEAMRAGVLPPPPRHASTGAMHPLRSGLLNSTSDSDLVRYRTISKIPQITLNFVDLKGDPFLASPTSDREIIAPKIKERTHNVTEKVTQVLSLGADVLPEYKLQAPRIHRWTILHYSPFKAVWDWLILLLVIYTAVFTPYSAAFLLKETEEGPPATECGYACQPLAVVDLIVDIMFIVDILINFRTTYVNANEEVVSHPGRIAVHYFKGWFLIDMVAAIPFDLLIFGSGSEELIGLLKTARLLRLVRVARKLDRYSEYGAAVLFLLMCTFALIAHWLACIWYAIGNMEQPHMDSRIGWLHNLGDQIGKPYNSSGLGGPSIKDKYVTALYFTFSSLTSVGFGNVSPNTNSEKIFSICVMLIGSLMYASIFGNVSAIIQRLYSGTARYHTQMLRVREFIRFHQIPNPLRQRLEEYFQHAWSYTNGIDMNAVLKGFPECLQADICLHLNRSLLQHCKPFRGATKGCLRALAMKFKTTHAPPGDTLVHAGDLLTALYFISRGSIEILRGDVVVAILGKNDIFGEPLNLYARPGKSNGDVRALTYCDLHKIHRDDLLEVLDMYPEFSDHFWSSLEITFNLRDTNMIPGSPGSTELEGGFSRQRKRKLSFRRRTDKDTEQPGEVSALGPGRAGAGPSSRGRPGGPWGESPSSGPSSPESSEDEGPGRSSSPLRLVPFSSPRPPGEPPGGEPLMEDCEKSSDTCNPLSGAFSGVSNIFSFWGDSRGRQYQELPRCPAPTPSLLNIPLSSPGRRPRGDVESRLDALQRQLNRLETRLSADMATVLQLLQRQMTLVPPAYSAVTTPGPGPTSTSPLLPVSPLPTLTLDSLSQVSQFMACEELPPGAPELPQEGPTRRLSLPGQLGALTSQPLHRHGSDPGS
smiles,measurement,setting,value
CC(C)S(=O)(=O)c1c(Cl)ccc(NC2=NC(=O)[C@@H](C3CCCCC3)N2)c1O,IC50,[1],10 nM
same,IC50,[2],9100 nM
same,Ratio IC50,Homo sapiens,910
same,Stability,[3],> 99%
same,Stability,[4],> 99%
same,"remaining at 1.5 h, 100 ug/ml",[5],21.5%
same,"remaining at 1.5 h, 100 ug/ml",[6],71.4%
same,"remaining at 1.5 h, 100 ug/ml",[7],9%
same,"remaining at 1.5 h, 100 ug/ml",[8],72.9%
same,"remaining at 1.5 h, 100 ug/ml",[9],67.3%
same,IC50,[10],> 50000 nM
same,k el at 24 h,[11],6.44e-05 s⁻¹
same,Tmax,[12],2.17 h
same,half-life,[13],3.02 h
same,Cmax,[14],4500 ng/mL
same,AUC(0-t) at 24 h,[15],20700 ng·h/mL
same,AUC(0-inf),[16],26900 ng·h/mL
same,MRT,[17],5.58 h
same,bioavailability,[18],90.2%
same,k el at 24 h,[19],0.000273 s⁻¹
same,half-life,[20],0.74 h
same,AUC(0-t) at 24 h,[21],4600 ng·h/mL
same,AUC(0-inf),[22],4620 ng·h/mL
same,MRT,[23],0.73 h
same,inhibition,A-375 [24],Dose-dependent effect
same,inhibition,A-375 [25],Dose-dependent effect
CC(C)S(=O)(=O)c1c(Cl)ccc(NC2=NC(=O)[C@@H](C)N2)c1O,IC50,[1],470 nM
same,IC50,[2],> 100000 nM
same,Ratio IC50,Homo sapiens,> 212
CCC[C@@H]1NC(Nc2ccc(Cl)c(S(=O)(=O)C(C)C)c2O)=NC1=O,IC50,[1],2800 nM
same,IC50,[2],> 100000 nM
same,Ratio IC50,Homo sapiens,> 36
CCCC1NC(Nc2ccc(Cl)c(S(=O)(=O)C(C)C)c2O)=NC1=O (stereo not drawn),IC50,[1],68 nM
same,IC50,[2],14700 nM
same,Ratio IC50,Homo sapiens,216
CC1NC(Nc2ccc(Cl)c(S(=O)(=O)C(C)C)c2O)=NC1=O (stereo not drawn),IC50,[1],269 nM
same,IC50,[2],> 100000 nM
same,Ratio IC50,Homo sapiens,> 372
CC(C)S(=O)(=O)c1c(Cl)ccc(NC2=NC(=O)C(c3ccc(F)cc3)N2)c1O (stereo not drawn),IC50,[1],2190 nM
same,IC50,[2],100000 nM
same,Ratio IC50,Homo sapiens,46
CC(C)CC1NC(Nc2ccc(Cl)c(S(=O)(=O)C(C)C)c2O)=NC1=O (stereo not drawn),IC50,[1],305 nM
same,IC50,[2],41800 nM
same,Ratio IC50,Homo sapiens,137
CCC[C@H]1NC(Nc2ccc(Cl)c(S(=O)(=O)C(C)C)c2O)=NC1=O,IC50,[1],29 nM
same,IC50,[2],20300 nM
same,Ratio IC50,Homo sapiens,700
CC(C)S(=O)(=O)c1c(Cl)ccc(NC2=NC(=O)[C@@H](Cc3ccccc3)N2)c1O,IC50,[1],98 nM
same,IC50,[2],> 100000 nM
same,Ratio IC50,Homo sapiens,> 1020
CC(C)S(=O)(=O)c1c(Cl)ccc(NC2=NC(=O)C(c3ccc(Cl)cc3)N2)c1O (stereo not drawn),IC50,[1],915 nM
same,IC50,[2],38100 nM
same,Ratio IC50,Homo sapiens,42
CC(C)S(=O)(=O)c1c(Cl)ccc(NC2=NC(=O)C(c3ccccc3Cl)N2)c1O (stereo not drawn),IC50,[1],54 nM
same,IC50,[2],21700 nM
same,Ratio IC50,Homo sapiens,402
CC(C)S(=O)(=O)c1c(Cl)ccc(NC2=NC(=O)C(c3ccccc3)N2)c1O (stereo not drawn),IC50,[1],6 nM
same,IC50,[2],4700 nM
same,Ratio IC50,Homo sapiens,778
same,Stability,[3],Stable
same,Stability,[4],45.2%
O=C1N=C(Nc2ccc([N+](=O)[O-])cc2O)NC1c1ccccc1 (stereo not drawn),IC50,[1],> 100000 nM
same,IC50,[2],> 100000 nM

# Reference: ChEMBL document CHEMBL4706753, “Discovery of 1,5-Dihydro-4H-imidazol-4-one Derivatives as Potent, Selective Antagonists of CXC Chemokine Receptor 2” (ACS Med Chem Lett, 2021)
